Results from ChEMBL document CHEMBL1687687, “Identification of a New Series of STAT3 Inhibitors by Virtual Screening” (ACS Med Chem Lett, 2010).
pIC50: −log10 of the molar value. Active and inactive are the calls of the source. The rule behind the calls is not given here.

Key:
[1] = target: T1, Signal transducer and activator of transcription 3 (Homo sapiens, UniProt P40763); assay: Inhibition of STAT3 dimerization transfected in HEK293 cells at 50 uM after 24 hrs followed by 1 hr stimulation with 50 ng/ml IL-6 by FRET assay; format: cell-based
How it was run: (§1)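 Cell-based FRET dimerization read-out in HEK293 cells co-expressing STAT3-CFP and STAT3-YFP. Cells were pretreated with compound before IL-6 stimulation, and the FRET signal from the STAT3–STAT3 interaction was measured. Values are given as percent inhibition of the signal.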

[2] = target: T1, Signal transducer and activator of transcription 3; assay: Inhibition of STAT3 transcriptional activity in human HeLa cells at 100 uM by luciferase reporter gene assay; format: cell-based
How it was run: (§2)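 STAT3-dependent luciferase reporter gene assay in HeLa cells. Activity is reported as percent inhibition at a single 100 μM concentration, or as an IC50.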

[3] = target: T1, Signal transducer and activator of transcription 3; assay: Inhibition of STAT3 transcriptional activity in human HeLa cells by luciferase reporter gene assay; format: cell-based; how it was run: as §2
[4] = target: T1, Signal transducer and activator of transcription 3; assay: Inhibition of STAT3 dimerization transfected in HEK293 cells at 100 uM after 24 hrs followed by 1 hr stimulation with 50 ng/ml IL-6 by FRET assay; format: cell-based; settings: 10 uM, in the assay text read “at 10 uM” for “at 100 uM”; how it was run: as §1
[5] = target: T2, Signal transducer and activator of transcription 5B (Homo sapiens) (UniProt P51692); assay: Inhibition of STAT5b DNA binding activity in IL-6 stimulated human MDA-MB-468 cells at 50 uM by transcription factor ELISA; format: cell-based
T2 sequence (whole entry): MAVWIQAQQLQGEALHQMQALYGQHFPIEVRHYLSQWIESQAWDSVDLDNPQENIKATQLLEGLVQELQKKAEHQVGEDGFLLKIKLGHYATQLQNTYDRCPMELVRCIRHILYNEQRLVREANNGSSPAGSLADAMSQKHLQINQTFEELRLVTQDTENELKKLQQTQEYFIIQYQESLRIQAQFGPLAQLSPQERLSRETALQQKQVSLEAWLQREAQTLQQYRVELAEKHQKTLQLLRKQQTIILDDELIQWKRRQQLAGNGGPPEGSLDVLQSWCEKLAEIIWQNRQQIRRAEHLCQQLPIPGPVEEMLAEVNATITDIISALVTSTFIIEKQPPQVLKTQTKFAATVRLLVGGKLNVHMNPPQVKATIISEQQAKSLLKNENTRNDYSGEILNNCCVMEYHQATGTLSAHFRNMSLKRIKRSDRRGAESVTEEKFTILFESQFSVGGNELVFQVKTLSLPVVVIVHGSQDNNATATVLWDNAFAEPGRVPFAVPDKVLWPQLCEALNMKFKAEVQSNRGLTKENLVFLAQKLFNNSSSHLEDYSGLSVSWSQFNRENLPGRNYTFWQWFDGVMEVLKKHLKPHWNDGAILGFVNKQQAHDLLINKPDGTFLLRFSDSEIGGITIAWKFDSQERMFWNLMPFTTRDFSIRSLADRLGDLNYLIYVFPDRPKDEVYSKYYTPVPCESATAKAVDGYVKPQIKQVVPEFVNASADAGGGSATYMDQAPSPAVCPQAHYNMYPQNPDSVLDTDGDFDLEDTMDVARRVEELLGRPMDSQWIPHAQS

SCC-3 = assay: Antitumor activity against human SCC-3 cells xenografted in BALB/cA-v/v nude mouse assessed as decrease in tumor volume at 160 mg/kg, po QD for 4 days measured on 4th day relative to control; format: functional; parameters: scale not given: the % may be the effect or the level left
How it was run: (§3)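 Human SCC-3 lymphoma cells implanted subcutaneously in nude mice. Compound given by oral gavage at 160 mg/kg once daily for 4 days. Tumour growth was assessed on day 4 against untreated controls, with significance taken at p < 0.05. Body weight and signs of toxicity were monitored over the same period.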

[6] = target: T3, Signal transducer and activator of transcription 1-alpha/beta (Homo sapiens) (UniProt P42224); assay: Inhibition of STAT1 DNA binding activity in IL-6 stimulated human MDA-MB-468 cells at 50 uM by transcription factor ELISA; format: cell-based
T3 sequence (whole entry): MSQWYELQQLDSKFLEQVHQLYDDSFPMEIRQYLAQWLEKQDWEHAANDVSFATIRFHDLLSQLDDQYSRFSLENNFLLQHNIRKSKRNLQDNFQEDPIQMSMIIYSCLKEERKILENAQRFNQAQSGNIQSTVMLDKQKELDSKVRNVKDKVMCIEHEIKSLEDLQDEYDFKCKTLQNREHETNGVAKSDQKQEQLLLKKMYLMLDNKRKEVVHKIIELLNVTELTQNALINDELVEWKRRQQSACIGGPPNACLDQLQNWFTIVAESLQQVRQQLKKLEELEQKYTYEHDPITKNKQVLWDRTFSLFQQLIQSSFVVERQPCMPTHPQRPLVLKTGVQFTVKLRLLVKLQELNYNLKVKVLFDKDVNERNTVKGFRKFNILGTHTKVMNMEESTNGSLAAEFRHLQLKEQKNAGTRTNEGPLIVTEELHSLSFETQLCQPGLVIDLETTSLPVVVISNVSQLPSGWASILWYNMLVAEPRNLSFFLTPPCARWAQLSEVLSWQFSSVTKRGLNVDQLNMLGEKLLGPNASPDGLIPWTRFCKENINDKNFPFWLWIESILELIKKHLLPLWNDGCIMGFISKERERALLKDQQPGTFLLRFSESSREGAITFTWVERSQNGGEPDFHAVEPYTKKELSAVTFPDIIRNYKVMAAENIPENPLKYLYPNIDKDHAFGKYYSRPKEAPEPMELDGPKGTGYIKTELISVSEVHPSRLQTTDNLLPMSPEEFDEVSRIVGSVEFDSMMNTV

Mus musculus [7] = organism: Mus musculus; assay: Toxicity in BALB/cA-v/v nude mouse assessed as mortality; format: organism-based; settings: in vivo
MDA-MB-468 = assay: Induction of apoptosis in human MDA-MB-468 cells assessed as increase in caspase3/7 activity at 1-100 uM by fluorescence assay; format: functional, cell-based
[8] = target: T1, Signal transducer and activator of transcription 3; assay: Inhibition of STAT3 in human MDA-MB-468 cells assessed as reduction in c-myc expression at 10 uM by Western blotting; format: cell-based
How it was run: (§4)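 MDA-MB-468 breast cancer cells were treated with compound at a series of concentrations. Cell lysates were analysed by Western blotting for c-myc, cyclin D1 and survivin, with STAT3 Tyr705 phosphorylation probed alongside.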

MDA-MB-453 = assay: Induction of apoptosis in human MDA-MB-453 cells assessed as increase in caspase3/7 activity at 1-100 uM by fluorescence assay; format: functional, cell-based
[9] = target: T4, Signal transducer and activator of transcription 5A (Homo sapiens) (UniProt P42229); assay: Inhibition of STAT5a DNA binding activity in IL-6 stimulated human MDA-MB-468 cells at 50 uM by transcription factor ELISA; format: cell-based
T4 sequence (whole entry): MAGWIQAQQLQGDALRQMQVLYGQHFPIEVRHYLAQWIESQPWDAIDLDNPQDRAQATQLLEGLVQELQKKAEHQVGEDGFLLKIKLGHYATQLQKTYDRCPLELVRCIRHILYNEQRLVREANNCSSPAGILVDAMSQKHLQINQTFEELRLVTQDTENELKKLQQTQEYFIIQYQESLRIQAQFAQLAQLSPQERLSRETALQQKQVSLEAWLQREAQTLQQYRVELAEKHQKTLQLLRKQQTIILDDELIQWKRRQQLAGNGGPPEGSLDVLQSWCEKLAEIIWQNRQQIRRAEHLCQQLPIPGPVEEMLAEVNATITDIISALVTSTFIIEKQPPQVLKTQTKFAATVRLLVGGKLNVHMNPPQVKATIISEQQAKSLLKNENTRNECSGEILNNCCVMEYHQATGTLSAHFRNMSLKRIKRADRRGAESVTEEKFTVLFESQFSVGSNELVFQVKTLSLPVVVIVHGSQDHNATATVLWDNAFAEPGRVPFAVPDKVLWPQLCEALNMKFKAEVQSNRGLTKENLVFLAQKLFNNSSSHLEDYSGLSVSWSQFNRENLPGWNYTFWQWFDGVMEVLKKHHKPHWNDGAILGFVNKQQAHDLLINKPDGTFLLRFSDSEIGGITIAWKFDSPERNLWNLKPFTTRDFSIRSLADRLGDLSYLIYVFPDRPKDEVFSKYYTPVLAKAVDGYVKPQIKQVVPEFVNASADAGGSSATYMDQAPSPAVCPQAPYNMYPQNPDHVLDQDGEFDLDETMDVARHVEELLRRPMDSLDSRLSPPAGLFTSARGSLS

[10] = target: T1, Signal transducer and activator of transcription 3; assay: Inhibition of STAT3 in human MDA-MB-468 cells assessed as reduction in cyclin D1 expression at 50 uM by Western blotting; format: cell-based; how it was run: as §4
[11] = target: T1, Signal transducer and activator of transcription 3; assay: Inhibition of STAT3 in human MDA-MB-468 cells assessed as reduction in cyclin D1 expression at 20 uM by Western blotting; format: cell-based; how it was run: as §4
[12] = Plasma concentration in CD1(ICR) mouse at 160 mg/kg, po after 8 hrs by LC-MS analysis; format: ADME, organism-based; parameters: dose 160 mg/kg, route oral
Mus musculus [13] = organism: Mus musculus; assay: Toxicity in BALB/cA-v/v nude mouse assessed as increase in body weight relative to control; format: organism-based; settings: in vivo; how it was run: as §3
[14] = target: T1, Signal transducer and activator of transcription 3; assay: Inhibition of STAT3 in human MDA-MB-468 cells assessed as reduction in survivin expression at 10 uM by Western blotting; format: cell-based; how it was run: as §4
[15] = target: T1, Signal transducer and activator of transcription 3; assay: Inhibition of STAT3 in human MDA-MB-468 cells assessed as reduction in cyclin D1 expression at 10 uM by Western blotting; format: cell-based; how it was run: as §4
[16] = target: T1, Signal transducer and activator of transcription 3; assay: Inhibition of STAT3 in human MDA-MB-468 cells assessed as reduction in c-myc expression at 20 uM by Western blotting; format: cell-based; how it was run: as §4
[17] = target: T1, Signal transducer and activator of transcription 3; assay: Inhibition of STAT3 in human MDA-MB-468 cells assessed as reduction in c-myc expression at 50 uM by Western blotting; format: cell-based; how it was run: as §4
[18] = target: T1, Signal transducer and activator of transcription 3; assay: Inhibition of STAT3 DNA binding activity in IL-6 stimulated human MDA-MB-468 cells at 50 uM by transcription factor ELISA; format: cell-based
[19] = target: T1, Signal transducer and activator of transcription 3; assay: Inhibition of STAT3 in IL-6 stimulated human MDA-MB-468 cells assessed as reduction in amplification of c-myc promoter by CHIP assay; format: cell-based
How it was run: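 Chromatin immunoprecipitation in compound-treated MDA-MB-468 breast cancer cells. STAT3 occupancy of the c-myc promoter was judged by amplification of the c-myc promoter from the immunoprecipitate.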

[20] = target: T1, Signal transducer and activator of transcription 3; assay: Inhibition of STAT3 in human MDA-MB-468 cells assessed as reduction in survivin expression at 20 uM by Western blotting; format: cell-based; how it was run: as §4
[21] = target: T1, Signal transducer and activator of transcription 3; assay: Inhibition of STAT3 in human MDA-MB-468 cells assessed as reduction in survivin expression at 50 uM by Western blotting; format: cell-based; how it was run: as §4

T1 sequence (P40763 whole entry): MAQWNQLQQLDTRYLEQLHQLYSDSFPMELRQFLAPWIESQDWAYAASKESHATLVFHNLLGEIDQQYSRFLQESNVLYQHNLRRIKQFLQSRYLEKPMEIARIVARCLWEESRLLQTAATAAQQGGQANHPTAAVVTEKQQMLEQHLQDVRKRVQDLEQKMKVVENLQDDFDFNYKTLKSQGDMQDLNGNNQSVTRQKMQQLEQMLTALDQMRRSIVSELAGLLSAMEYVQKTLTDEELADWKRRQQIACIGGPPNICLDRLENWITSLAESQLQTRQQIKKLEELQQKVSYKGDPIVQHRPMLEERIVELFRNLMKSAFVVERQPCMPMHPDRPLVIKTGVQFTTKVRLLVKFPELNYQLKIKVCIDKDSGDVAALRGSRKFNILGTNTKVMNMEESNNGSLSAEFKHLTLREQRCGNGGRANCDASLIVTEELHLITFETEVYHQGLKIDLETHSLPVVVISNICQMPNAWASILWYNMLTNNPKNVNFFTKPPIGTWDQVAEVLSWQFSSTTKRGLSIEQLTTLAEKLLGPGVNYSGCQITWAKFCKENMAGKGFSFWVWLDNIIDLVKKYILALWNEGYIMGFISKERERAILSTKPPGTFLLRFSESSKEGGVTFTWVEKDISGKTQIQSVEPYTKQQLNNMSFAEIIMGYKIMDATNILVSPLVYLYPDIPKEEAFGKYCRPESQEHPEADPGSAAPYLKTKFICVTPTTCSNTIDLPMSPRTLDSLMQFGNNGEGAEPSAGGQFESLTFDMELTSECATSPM

SMILES	inhibition [1] [%]	inhibition [2] [%]	pIC50 [3]	inhibition [4] [%]	other results
O=C(Nc1nnc(Cc2ccccc2)o1)c1cc(-c2ccccc2)nc2ccccc12	61	82	4.12	25	–
O=C(Nc1nnc(-c2ccco2)o1)c1cc(N2CCCCC2)nc2ccccc12	–	-7	–	–	–
O=C(Nc1nnc(-c2ccco2)s1)c1cc(-c2ccccc2)nc2ccccc12	–	26	–	–	–
CCc1nnc(NC(=O)c2cc(-c3ccccc3)nc3ccccc23)o1	–	33	–	–	–
Cc1nnc(NC(=O)c2cc(-c3ccccc3)nc3ccccc23)o1	–	14	–	–	–
O=C(Nc1nnc(-c2cccs2)o1)c1cc(-c2ccccc2)nc2ccccc12	56	86	4.12	36	–
O=C(Nc1nnc(-c2ccccc2Cl)o1)c1cc(-c2ccccc2)nc2ccccc12	–	5	–	–	–
O=C(Nc1nnc(-c2ccccc2)o1)c1cc(-c2ccccc2)nc2ccccc12	60	105	4.18	43	–
O=C(Nc1nnc(-c2ccco2)o1)c1cc(-c2ccccc2)nc2ccccc12	62	99	4.13	9	inhibition [5]: inactive; Activity (SCC-3): 40%; inhibition [6]: inactive; Activity (Mus musculus [7]): Non-toxic; Activity (MDA-MB-468): Active; inhibition [8]: Active; Activity (MDA-MB-453): inactive; inhibition [9]: inactive; inhibition [10]: Active; inhibition [11]: Active; concentration at 8 h [12]: > 260 µM; Activity (Mus musculus [13]): Non-toxic; inhibition [14]: Active; inhibition [15]: Active; inhibition [16]: Active; inhibition [17]: Active; inhibition [18]: Active; inhibition [19]: Active; inhibition [20]: Active; inhibition [21]: Active
O=C(Nc1nnc(-c2ccc(Cl)cc2)o1)c1cc(-c2ccccc2)nc2ccccc12	–	115	4.21	–	–
CCOC(=O)c1nnc(NC(=O)c2cc(-c3ccccc3)nc3ccccc23)o1	–	38	–	–	–
O=C(Nc1nnc(-c2ccoc2)o1)c1cc(-c2ccccc2)nc2ccccc12	55	103	4.14	8	–

Further lines, with some results ahead:

inhibition [1] [%]	inhibition [2] [%]	pIC50 [3]	inhibition [4] [%]	SMILES	other results
-4	-5	–	-2	O=C(Nc1nnc(-c2ccco2)o1)c1ccnc2ccccc12	–
–	12	–	–	O=C(Nc1nnc(-c2ccco2)o1)c1cc(-c2cccnc2)nc2ccccc12	–
70	121	4.26	14	O=C(Nc1nnc(-c2ccco2)o1)c1cc(-c2cccc3ccccc23)nc2ccccc12	–
–	129	4.18	–	O=C(Nc1nnc(-c2ccco2)o1)c1cc(-c2ccco2)nc2ccccc12	–
–	43	–	–	O=C(Nc1nnc(-c2ccco2)o1)c1cc(Cl)nc2ccccc12	–
–	5	–	–	O=C(Nc1nnc(-c2ccco2)o1)c1cc(-c2ccccn2)nc2ccccc12	–
56	91	4.20	18	O=C(Nc1nnc(-c2ccco2)o1)c1cc(-c2cccs2)nc2ccccc12	–
